A selection: hits, their analogues and other compounds. The true share with any hit is near 1.3%.
H9c2 TAG inh: triacylglycerol accumulation inhibition; H9c2 cells, Nile Red lipid (TAG) fluorescence; cells loaded with 200 µM oleic acid; inhibition, % at 12.5 µM; AID 651582; 0.66% of 230,000 active;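 active = pattern-corrected inhibition of lipid staining of at least 50% with the nuclear-stain viability signal not falling by more than 50%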
sPLA2-III inh: Inhibits HGIII-sPLA2 liposome hydrolysis, primary screen; Q9NZ20; QFRET BODIPY PC-A2 liposome hydrolysis, fluorescence; inhibition, % at 12.2 µM; 0.56% of 370,000 active;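 active = inhibition above mean plus 3 SD of compounds lying within the high and low control bounds, cut at about 19% in these data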
Target sequence (Q9NZ20 whole entry, looked up): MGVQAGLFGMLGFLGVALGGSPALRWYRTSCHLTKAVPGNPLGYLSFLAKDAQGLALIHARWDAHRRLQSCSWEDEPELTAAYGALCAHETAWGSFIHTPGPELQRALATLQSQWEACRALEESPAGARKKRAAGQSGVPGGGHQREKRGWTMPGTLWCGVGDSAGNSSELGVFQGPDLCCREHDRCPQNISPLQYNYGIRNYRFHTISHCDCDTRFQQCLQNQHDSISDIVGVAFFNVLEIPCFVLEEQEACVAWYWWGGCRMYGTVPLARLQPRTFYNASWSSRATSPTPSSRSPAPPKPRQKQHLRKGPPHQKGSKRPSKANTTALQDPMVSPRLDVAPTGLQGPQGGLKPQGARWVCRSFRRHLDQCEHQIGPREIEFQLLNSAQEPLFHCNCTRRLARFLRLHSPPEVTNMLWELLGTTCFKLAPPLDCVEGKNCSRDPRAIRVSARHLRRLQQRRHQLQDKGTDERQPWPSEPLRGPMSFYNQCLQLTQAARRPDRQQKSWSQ
Efflux pump mplx: inhibitors of Candida antifungal efflux pumps expressed in yeast. S. cerevisiae Candida pump triplex, Nile Red efflux. inhibition, % at 10 µM. 0.44% of 330,000 active. AID 485275;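 active = plate passing quality check with inhibition over a set limit, or well fluorescence over plate mean plus 4 SD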;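 note: Nile Red retained in pooled yeast measured as flow cytometry median fluorescence; higher means more Nile Red kept so more efflux inhibition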
MT1-MMP act inh: blocks activation of human MT1-MMP. P50281. HT1080 RFP-PRO-GFP cells, GFP/RFP ratio fluorescence, overnight; percent of plate control window, DMSO zero. GFP/RFP ratio change, % at 20 µM. 0.061% of 360,000 active;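 active = GFP/RFP ratio change of at least 30% with cell ATP level not reduced by more than half and red fluorescence within 50% of control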
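system = RFP-PRO-GFP reporter HT1080 cells | dosing = 20 µM single dose, 1% DMSO | timing = overnight cell settling, then overnight compound exposure, 37 °C, 5% CO2 | read-out basis = GFP/RFP fluorescence ratio | controls = DMSO and RFP-L50D-GFP cell wells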
hGIII sPLA2 conf: human GIII-sPLA2 inhibition, confirmation; shares compounds with sPLA2-III inh; 34% of 2,000 active; inhibition, % at 12.2 µM; AID 743280; recombinant hGIII-sPLA2, BODIPY PC-A2 QFRET fluorescence;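 active = mean inhibition across triplicates above the hit cutoff set in the earlier primary screen, cut at about 19% in these data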
535nm interf: 535nm fluorescence interference, HGIII-sPLA2 counter-screen | inhibition, % at 12.2 µM | 8.5% of 2,000 active | shares compounds with sPLA2-III inh | BODIPY FL product fluorescence interference, QFRET;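 active = average inhibition above the solvent-only control mean plus 3 SD, cut at about 6% in these data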
BODIPY interf DR: counter-screen for HGIII-sPLA2 inhibitors: 535nm fluorescence interference, dose response. IC50, µM. BODIPY FL product fluorescence interference, cell-free. shares compounds with sPLA2-III inh. 240 tested, under 10 active;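 active = IC50 at or below 10 µM; inactive = IC50 above 10 µM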
A number is an active result; - = inactive; . = no result shown.

SMILES | H9c2 TAG inh | sPLA2-III inh | Efflux pump mplx | MT1-MMP act inh | hGIII sPLA2 conf | 535nm interf | others
Cc1cccc2sc(NNC(=O)c3cc(-c4cccs4)nc4ccccc34)nc12 | - | 50 | - | - | 49 | 8.8
O=C(CNc1cc(S(=O)(=O)N2CCCC2)ccc1OCC(F)(F)F)Nc1ccc(SC(F)F)cc1 | . | - | - | - | . | .
COc1ccc(CCNCc2cc(C)n(-c3ccc(OC)cc3)c2C)cc1 | . | - | - | - | . | .
Nc1ccc(Br)c2c1C(=O)c1ccccc1C2=O | . | . | - | . | . | .
CCN1CCN(C2=C(NS(=O)(=O)c3ccc(NC(C)=O)cc3)C(=O)c3ccccc3C2=O)CC1 | . | - | - | - | . | .
O=C(C1CCN(c2ncnc3c2sc2cccc(F)c23)CC1)N1CCN(Cc2ccccc2)CC1 | . | - | . | . | . | .
Cn1cccc1CC(=O)NNC(=S)Nc1ccc(Cl)cc1 | . | 24 | - | - | 27 | -
C=CCOc1c(Br)cc(/C=N/Nc2ccc(C(=O)O)cc2)cc1OCC | . | - | - | - | . | .
O=[N+]([O-])c1ccc(O)c(N=Cc2sc3ccccc3c2O)c1 | . | 26 | - | - | 36 | - | BODIPY interf DR=-
O=C(Nc1ccc([N+](=O)[O-])cc1)c1ccccc1F | . | - | - | - | . | .
COc1ccc(C(=O)Nc2ccccc2C(=O)NCc2ccco2)cc1OC | . | - | - | - | . | .
COC(=O)C[C@H]1CC[C@@H]2[C@H](COc3ccc(NC(=O)C(C)C)cc3C(=O)N2C)O1 | . | 19 | . | . | - | -
C=CCN(Cc1cccs1)C(=O)COc1ccc2c(c1)OCO2 | - | - | - | - | . | .
CCOc1ccc(NC(=S)NN2C(C)CCCC2C)cc1 (configuration not stated) | . | 22 | - | - | - | -
O=C(NCCN1CCOCC1)c1cccc(S(=O)(=O)NCc2ccccc2)c1 | - | - | - | - | . | .
COc1ccc(NC(=O)NNC(=O)c2ccc3ccccc3c2O)c(OC)c1 | - | 32 | - | - | 34 | - | BODIPY interf DR=-
COC(=O)c1cccc(/C=N/NC(N)=S)c1O | - | 21 | - | - | 20 | -
O=C(Nc1ccc([N+](=O)[O-])cc1)c1cn(-c2ccccc2)nc1-c1cc2ccccc2o1 | . | 20 | - | - | - | -
COC(=O)c1ccc(CNC(=O)C(NC(=O)c2ccco2)C(C)C)cc1 (configuration not stated) | . | - | - | - | . | .
O=C(Nc1ccccc1)c1cn(CCBr)cn1 | - | 20 | - | - | - | -
CCOc1cc(N2CCOCC2)c(OCC)cc1NC(=O)c1nn(CC)c(=O)c2ccccc12 | - | - | - | - | . | .
COc1ccc(CN2CCc3c([nH]c4ccccc34)C2)cc1Br | . | 27 | - | - | - | -
CCCCn1c(-c2csc(CC)c2)n[nH]c1=S | . | 20 | - | - | 25 | -
COc1cccc(/C=C2/SC(=S)N(CC(=O)NNC(=O)c3ccccc3O)C2=O)c1 | . | 23 | - | - | 22 | -
CCCNC(=S)N1CCC(NC(=O)c2cccc(C)c2)CC1 | - | 20 | - | - | - | -
SMILES | H9c2 TAG inh | sPLA2-III inh | Efflux pump mplx | MT1-MMP act inh | hGIII sPLA2 conf | 535nm interf | others
CCN(CC)c1ccc(NC(=O)C2=CC=CN3CCS(=O)(=O)N=C23)cc1 | - | 21 | - | - | - | -
O=C(CCN1C(=O)/C(=C/c2ccccc2Cl)SC1=S)NNC(=O)c1cccnc1 | - | - | - | - | . | .
O=C(NN1CCOCC1)c1cccc2ccccc12 | . | 21 | - | - | - | -
O=C(CCNC(=O)c1ccccc1Cl)Nc1ccc(Br)c(C(F)(F)F)c1 | - | - | - | - | . | .
O=C(NNC(=S)NC(=O)c1ccccc1[N+](=O)[O-])c1ccccc1Cl | - | 36 | - | - | 31 | - | BODIPY interf DR=-
O=C(O)c1ccc(N2C(=O)CC(N3CCN(c4cccc(C(F)(F)F)c4)CC3)C2=O)cc1 (configuration not stated) | - | 21 | - | - | - | -
COc1ccc(NC(=O)COC(=O)CC23CC4CC(CC(C4)C2)C3)c([N+](=O)[O-])c1 | - | - | - | - | . | .
FC(F)(F)c1ccccc1NC(=S)Nn1cnnc1 | . | - | - | - | . | .
COC(=O)N/N=C/c1c(C)nn(-c2cccc(Cl)c2)c1Cl | . | 20 | - | - | - | -

Bioassay records from PubChem BioAssay.
